The results in this text go back to ChEMBL document CHEMBL4229392, “An Efficient Buchwald-Hartwig/Reductive Cyclization for the Scaffold Diversification of Halogenated Phenazines: Potent Antibacterial Targeting, Biofilm Eradication, and Prodrug Exploration” (J Med Chem, 2018).

The subject of data set [1] is Staphylococcus aureus. Description: Antibacterial activity against methicillin-resistant Staphylococcus aureus BAA-1707 after 16 to 18 hrs by broth microdilution method. The data set is classed as functional. The method, boiled down:
(§1)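 CLSI broth microdilution in Lysogeny Broth, eleven two-fold dilutions spanning 0.10–100 µM; ~10^5 cells per well from log-phase culture; DMSO vehicle (top 1% v/v). MIC = lowest concentration preventing growth after 16–18 h at 37 °C, supported by OD600; three independent experiments.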
For orientation: Broth dilution looks for growth in wells or tubes with falling amounts of substance.

Data set [2] has as its system Enterococcus faecium. The data set can be described thus: Antibacterial activity against vancomycin-resistant Enterococcus faecium ATCC 700221 after 16 to 18 hrs by broth microdilution method. The data set is classed as functional. The method, boiled down: as §1
Data set [3] concerns Staphylococcus epidermidis. The data set can be described thus: Antibacterial activity against methicillin-resistant Staphylococcus epidermidis ATCC 35984 after 16 to 18 hrs by broth microdilution method. In kind it is functional.
A further data set deals with HeLa. The data set can be described thus: Cytotoxicity against human HeLa cells after 24 hrs by LDH release assy. In kind it is cell-based. The method in brief: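 HeLa cells in DMEM with 10% FBS at 37 °C, 5% CO2, dosed at 70-80% confluence with compound diluted in medium at 25, 50 and 100 µM for 24 h. Supernatant mixed with LDH reaction mixture, 30 min at room temperature, stopped, A490 read. Triton X-100 (2% v/v) as maximal-release control, medium only as no-death control, DMSO as vehicle. Three independent experiments.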
In general terms: LDH in the medium is a marker of cell lysis.

Data set [4] deals with Mycobacterium tuberculosis. The data set can be described thus: Antibacterial activity against Mycobacterium tuberculosis H37Ra ATCC 25177 after 7 days. The data set is classed as functional. The note with it: H37Ra ATCC 25177, 168 h. The method in brief: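 M. tuberculosis H37Ra grown two weeks in Middlebrook 7H9, diluted to OD600 0.01; two-fold serial dilutions 0.024–50 µM (streptomycin positive control, 0.16–340 µM); final DMSO 0.5%. Incubated 7 days at 37 °C; MIC = lowest concentration with no growth, OD600 recorded; three independent experiments.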

Data set [5] in a line: Selectivity index, ratio of IC50 for human HeLa cells to MIC for methicillin-resistant Staphylococcus aureus BAA-1707. The conditions noted are these: read-out: Selectivity Index. The data set is classed as toxicity. The method in brief:
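HeLa cells in DMEM + 10% FBS, 37 °C, 5% CO2, at 70–80% confluence exposed 24 h to 25, 50 and 100 µM; LDH release read at 490 nm (Triton X-100 2% maximum, medium-only minimum); three independent experiments. Index = HeLa IC50 divided by MRSA BAA-1707 MIC.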

Data set [6] has as its system Staphylococcus aureus. Description: Bactericidal activity against methicillin-resistant Staphylococcus aureus BAA-44 planktonic cells after 24 hrs by calgary biofilm device method. The data set is classed as organism-based. The method, boiled down:
(§2)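 Biofilms grown 24 h at 37 °C on Calgary device pegs from mid-log culture diluted 1,000-fold in TSB + 0.5% glucose; washed pegs challenged 24 h at 37 °C with 2-fold serial dilutions. Challenge medium subcultured into fresh TSBG overnight; MBC = concentration without visible turbidity; at least three independent experiments.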

In data set [7] the test system is Staphylococcus aureus. Description: Bactericidal activity against methicillin-resistant Staphylococcus aureus 2 planktonic cells after 24 hrs by calgary biofilm device method. In kind it is organism-based. The method in brief: as §2
In data set [8] the test system is Staphylococcus aureus. The data set can be described thus: Induction of biofilm eradication of methicillin-resistant Staphylococcus aureus BAA-1707 after 24 hrs by calgary biofilm device method. The data set is classed as functional. The method, boiled down: (§3)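 Calgary device: biofilms established 24 h at 37 °C from mid-log culture diluted 1,000-fold in TSBG (0.5% glucose), washed, exposed 24 h to 2-fold serial dilutions, then peg lid moved to fresh TSBG for 24 h recovery. MBEC = lowest concentration giving no turbidity; at least three independent experiments.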

Data set [9] in a line: Metal chelating activity assessed as compound-Fe2+ complex formation at 5 mM by UV-vis spectrometry. The method, boiled down: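 HP solutions given ammonium iron(II) sulfate hexahydrate; UV-vis scans 300–700 nm in 2 nm steps, λmax 374 nm. Loss of absorbance at 374 nm taken as loss of free hydroxyphenazine and formation of phenazine–iron(II) complex.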
In data set [10] the test system is Staphylococcus epidermidis. Description: Bactericidal activity against methicillin-resistant Staphylococcus epidermidis ATCC 35984 planktonic cells after 24 hrs by calgary biofilm device method. In kind it is organism-based. The method, boiled down:
as §2

The subject of data set [11] is Staphylococcus epidermidis. The data set can be described thus: Induction of biofilm eradication of methicillin-resistant Staphylococcus epidermidis ATCC 35984 after 24 hrs by calgary biofilm device method. The data set is classed as functional. The method in brief: as §3
Data set [12] is described as follows: Metal chelating activity assessed as compound-copper complex formation by UV-vis spectrometry.
Data set [13] has as its system Staphylococcus aureus. Description: Induction of biofilm eradication of methicillin-resistant Staphylococcus aureus 2 after 24 hrs by calgary biofilm device method. The data set is classed as functional. The method, boiled down:
as §3

The test system of data set [14] is Staphylococcus epidermidis. Description: Induction of biofilm eradication of methicillin-resistant Staphylococcus epidermidis ATCC 35984 at 1 to 10 uM after 24 hrs by live/dead staining-based fluorescence microscopic method. In kind it is functional, organism-based. The method, boiled down:
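MRSE 35984 mid-log culture diluted 1:1,000, biofilms grown 24 h at 37 °C in compartment dishes, saline-washed, then treated at 1, 5 and 10 µM in fresh medium for 24 h at 37 °C; DMSO negative control. After saline wash, live/dead stained biofilms imaged by fluorescence microscopy; three independent experiments.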

Data set [15] has as its system Staphylococcus aureus. The data set can be described thus: Antibacterial activity against methicillin-resistant Staphylococcus aureus BAA-1707 after 16 hrs by agar diffusion method. The data set is classed as functional.
In data set [16] the test system is Staphylococcus aureus. The data set can be described thus: Antibacterial activity against methicillin-resistant Staphylococcus aureus 2 after 16 to 18 hrs by broth microdilution method. In kind it is functional. The method in brief: as §1
A short description of data set [17]: Hemolytic activity in human RBC at 200 uM after 1 hr relative to control. In kind it is ADME, cell-based, Erythrocyte. The note with it: red blood cells (erythrocytes), read-out: Activity. The method, boiled down: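 Human RBCs drawn fresh into EDTA were washed three times in Tris-buffered saline (0.01 M Tris, 0.155 M NaCl, pH 7.2). 2% hRBC suspension was added to compound from DMSO stock, final 200 µM, for 1 h at 37 °C, then centrifuged and supernatant OD405 read. Scaled between DMSO (0%) and Triton X (100%). Three independent experiments.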

The nature of data set [18]: Stability in lysogeny broth at 37 degC up to 16 hrs by UV-vis spectrophotometric method. The data set is classed as physicochemical. The method, boiled down:
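Compound from 10 mM DMSO stock was added to LB pre-warmed to 37 °C and incubated at 37 °C. At each time point it was extracted with an equal volume of ethyl acetate, and UV-vis spectra were scanned from 200 to 700 nm in 2 nm steps.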

In data set [19] the test system is Enterococcus faecium. Description: Induction of biofilm eradication of vancomycin-resistant Enterococcus faecium ATCC 700221 after 24 hrs by calgary biofilm device method. The data set is classed as functional. The method, boiled down:
as §3

The subject of data set [20] is Staphylococcus aureus. Description: Bactericidal activity against methicillin-resistant Staphylococcus aureus BAA-1707 planktonic cells after 24 hrs by calgary biofilm device method. In kind it is organism-based. The method in brief: as §2
Data set [21] in a line: Half life in human serum by LC-MS analysis. In kind it is ADME, cell-free. The method in brief:
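Human serum pre-warmed to 37 °C, spiked with prodrug from 10 mM DMSO stock plus internal standard, vortexed, then held 1 to 60 min. At each time point, acetonitrile with 0.5% formic acid was added to precipitate proteins. Released active HP was quantified as its ratio to internal standard against standard curves.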

Data set [22] concerns Enterococcus faecium. The data set can be described thus: Bactericidal activity against vancomycin-resistant Enterococcus faecium ATCC 700221 planktonic cells after 24 hrs by calgary biofilm device method. The data set is classed as organism-based. The method in brief: as §2

Converted amounts (≈) assume the structure as drawn. The source made the active and inactive calls. No cut-off for these calls is given here.

As to `Cc1ccc2nc3c(O)ccc(Br)c3nc2c1`, the MIC (as a rule, the lowest concentration found to suppress growth) turned out to be 12.5 µM (≈ 3.61 µg/mL) against Staphylococcus aureus [1], 25 µM (≈ 7.23 µg/mL) with Enterococcus faecium [2], 12.5 µM (≈ 3.61 µg/mL) in data set [3] and 25 µM (≈ 7.23 µg/mL) in data set [4]. For the same compound, in the data set with HeLa, the 50% inhibitory concentration (IC50) (usually the concentration that inhibits the measured activity by half) was greater than 100 µM. In addition, the selectivity ratio in [5] is greater than 8.
In the case of `Oc1c(Br)cc(Br)c2nc3cc(Cl)ccc3nc12`, the MBC (with Staphylococcus aureus [6]; in the data set with Staphylococcus aureus [7]; in [10]) was 6.25 µM (≈ 2.43 µg/mL) in each case. Further, the MBEC in the data set with Staphylococcus aureus [8] amounted to 4.69 µM; in data set [11], 37.5 µM; in the data set with Staphylococcus aureus [13], 25 µM. In addition, the MIC in the data set with Staphylococcus aureus [1] is 0.038 µM (≈ 0.0148 µg/mL); in data set [3], 0.1 µM (≈ 0.0388 µg/mL); in [4], 3.13 µM (≈ 1.22 µg/mL); against Staphylococcus aureus [16] it was 0.1 µM (≈ 0.0388 µg/mL). Besides, the outcome in [9], in data set [12] and in [14] was Active. This compound gave a 50% inhibitory concentration (IC50) with HeLa greater than 100 µM. Also, the “inhibition zone (IZ)” value with Staphylococcus aureus [15] was found to be 4.25 cm2. Further, the hemolysis at 1 h, 200 µM in data set [17] is no more than 1%.
`CC1=C(C)C(=O)C(COC(=O)OCOc2c(Br)cc(Br)c3nc4ccccc4nc23)=C(C)C1=O`: in data set [18], the Stability entry is “Stable”. Besides, the MBEC in the data set with Staphylococcus aureus [8] is 75 µM; with Enterococcus faecium [19], 9.38 µM; in data set [11], 150 µM. Moreover, the minimal inhibitory concentration (MIC) against Staphylococcus aureus [1] turned out to be 2.35 µM (≈ 1.39 µg/mL); with Enterococcus faecium [2], 9.38 µM (≈ 5.54 µg/mL); in data set [3] it was 2.35 µM (≈ 1.39 µg/mL). Besides, the MBC in [10] is 37.5 µM (≈ 22.1 µg/mL); against Staphylococcus aureus [20], 25 µM (≈ 14.8 µg/mL); against Enterococcus faecium [22], 12.5 µM (≈ 7.38 µg/mL). Besides, the half-life (in general, the time in which the quantity being followed falls by half) in data set [21] amounted to 6.3 min. The hemolysis at 1 h, 200 µM in data set [17] was no more than 1%.
